SMILES strings stand for the structures.

The term Inhibition denotes the change of the read-out against control, counted positive when it falls. As a reminder, the IC50 is the concentration needed to halve the response being measured. The inhibition is the drop in the measured response relative to a control, in per cent. High values mean a strong effect, low ones a weak effect.

The target of assay [1] is T1, Protease (Human immunodeficiency virus 1, UniProt Q9YQ12). Nature of the assay: Inhibition of purified HIV-1 protease using [Arg-Glu(EDANS)-Ser-Gin-Asn-Tyr-Ile-Val-Gin-Lys(dabcyl)-Arg) as fluorogenic substrate at 0.08 ng/ml by fluorescence assay.
For assay [2], the target named is T1, Protease. In words: Inhibition of purified HIV-1 protease using [Arg-Glu(EDANS)-Ser-Gin-Asn-Tyr-Ile-Val-Gin-Lys(dabcyl)-Arg) as fluorogenic substrate at 0.4 ng/ml by fluorescence assay.
In assay [3] the target is T1, Protease. In words: Inhibition of purified HIV-1 protease using [Arg-Glu(EDANS)-Ser-Gin-Asn-Tyr-Ile-Val-Gin-Lys(dabcyl)-Arg) as fluorogenic substrate at 10 ng/ml by fluorescence assay.
The target of assay [4] is T1, Protease. Nature of the assay: Inhibition of purified HIV-1 protease using [Arg-Glu(EDANS)-Ser-Gin-Asn-Tyr-Ile-Val-Gin-Lys(dabcyl)-Arg) as fluorogenic substrate at 2 ng/ml by fluorescence assay.
Assay [5] deals with T1, Protease. In words: Inhibition of purified HIV-1 protease using [Arg-Glu(EDANS)-Ser-Gin-Asn-Tyr-Ile-Val-Gin-Lys(dabcyl)-Arg) as fluorogenic substrate at 50 ng/ml by fluorescence assay.
The target of assay [6] is T1, Protease. Nature of the assay: Inhibition of purified HIV-1 protease using [Arg-Glu(EDANS)-Ser-Gin-Asn-Tyr-Ile-Val-Gin-Lys(dabcyl)-Arg) as fluorogenic substrate by fluorescence assay. An outline of the steps:
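Wild-type HIV-1 protease, cloned, expressed in Escherichia coli and purified. Inhibitors dissolved in DMSO and diluted. Incubation at 30 °C in 0.1 M sodium acetate, 1 M NaCl, 1 mM DTT, 1 mM EDTA, 3% DMSO, pH 5.0, with the EDANS/dabcyl fluorogenic peptide substrate. Cleavage read by fluorescence in a microplate reader.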

Assay [7] addresses Protease (Human immunodeficiency virus 1) (UniProt Q9YQ12). Nature of the assay: Inhibition of purified HIV-1 protease using [Arg-Glu(EDANS)-Ser-Gin-Asn-Tyr-Ile-Val-Gin-Lys(dabcyl)-Arg) as fluorogenic substrate at 10 nM by fluorescence assay.

T1 sequence (Q9YQ12 whole entry): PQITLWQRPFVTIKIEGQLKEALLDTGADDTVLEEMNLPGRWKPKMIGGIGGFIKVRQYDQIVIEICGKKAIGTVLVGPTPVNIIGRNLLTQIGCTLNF
Chain of Protease (Human immunodeficiency virus 1) (Q9YQ12 as listed by the source): as the sequence (Q9YQ12 whole entry) above

With `COc1ccc(S(=O)(=O)N(CC(C)C)C[C@@H](O)[C@H](Cc2ccccc2)NC(=O)O[C@H]2CO[C@H]3[C@@H]2OC[C@H]3O[N+](=O)[O-])cc1`, the Inhibition at Protease [1] is 53.7%; on Protease [2], 62.6%; on Protease [3] it was 100%; on Protease [4], 93.1%; at Protease [5], 93.1%. At Protease [6], the IC50 is 0.11 nM.

In assay [7], `CC(C)(C)NC(=O)[C@@H]1CN(Cc2cccnc2)CCN1C[C@@H](O)C[C@@H](Cc1ccccc1)C(=O)N[C@H]1c2ccccc2C[C@H]1O` displayed an inhibition of 96.9%.

Turning to `COc1ccc(S(=O)(=O)N(CC(C)C)C[C@@H](O)[C@H](Cc2ccccc2)NC(=O)O[C@H]2CO[C@H]3[C@@H]2OC[C@H]3OC)cc1`, the Inhibition on Protease [1] was determined as 53.7%; at Protease [2], 83.2%; at Protease [3] it was 102%; on Protease [4], 93.5%; at Protease [5], 96.2%. On Protease [6], this compound yielded an IC50 of 0.05 nM.

On to `CC(C)CN(C[C@@H](O)[C@H](Cc1ccccc1)NC(=O)O[C@H]1CO[C@H]2[C@@H]1OC[C@H]2O)S(=O)(=O)c1ccc(N)cc1`, for which the Inhibition on Protease [1] turned out to be 33.7%; at Protease [2], 57.7%; at Protease [3], 95.4%; on Protease [4], 80.7%; on Protease [5], 98.3%. It took 0.43 nM to reach half-maximal inhibition on Protease [6] (IC50).

Turning to `COc1ccc(S(=O)(=O)N(CC(C)C)C[C@@H](O)[C@H](Cc2ccccc2)NC(=O)O[C@H]2CO[C@H]3[C@@H]2OC[C@H]3O)cc1`, the Inhibition on Protease [1] was 51.4%; on Protease [2] it was 74.2%; at Protease [3], 98%; on Protease [4], 99.5%; on Protease [5] it was 97.2%. Further, the IC50 against Protease [6] came out at 0.1 nM.

With `CC(C)CN(C[C@@H](O)[C@H](Cc1ccccc1)NC(=O)O[C@H]1CO[C@H]2[C@@H]1OC[C@H]2O[N+](=O)[O-])S(=O)(=O)c1ccc(N)cc1`, the Inhibition on Protease [1] is 47.2%; on Protease [2], 75.7%; on Protease [3], 98.6%; at Protease [4], 94.2%; on Protease [5], 94.7%. The 50% inhibitory concentration (IC50) against Protease [6] amounted to 0.12 nM.

On to `CO[C@@H]1CO[C@H]2[C@@H]1OC[C@@H]2OC(=O)N[C@@H](Cc1ccccc1)[C@H](O)CN(CC(C)C)S(=O)(=O)c1ccc(N)cc1`, for which the Inhibition came out at 40.6% on Protease [1]; 59.6% on Protease [2]; 100% at Protease [3]; 103% on Protease [4]; 97% on Protease [5]. Moreover, at Protease [6], the 50% inhibitory concentration (IC50) is 0.36 nM.

These data come from ChEMBL document CHEMBL3259543 (Bioorg Med Chem Lett, 2014).
